# Source: paper PMC7201918 (The Journal of Experimental Medicine, 2020)
# B1: IL-18–binding protein: endogenous inhibitor of IL-18 (protein, UniProt O95998 31-194, looked up)
# Interleukin-18-binding protein: TPVSQTTTAATASVRSTKDPCPSQPPVFPAAKQCPALEVTWPEVEVPLNGTLSLSCVACSRFPNFSILYWLGNGSFIEHLPGRLWEGSTSRERGSTGTQLCKALVLEQLTPALHSTNFSCVLVDPEQVVQRHVVLAQLWAGLRATLPPTQEALPSSHSSPQQQG
# B2: G-CSF: recombinant G-CSF (100 ng/ml) (protein, UniProt P09919 31-207, looked up)
# Granulocyte …: TPLGPASSLPQSFLLKCLEQVRKIQGDGAALQEKLVSECATYKLCHPEELVLLGHSLGIPWAPLSSCPSQALQLAGCLSQLHSGLFLYQGLLQALEGISPELGPTLDTLQLDVADFATTIWQQMEELGMAPALQPTQGAMPAFASAFQRRAGGVLVASHLQSFLEVSYRVLRHLAQP
# Legend:
# IL-18 = conditions: cited from earlier work
# synovial cell cultures = conditions: exogenous IL-18, synovial cell cultures; ref Gracie et al., 1999; cited from earlier work
# WT mouse BM neutrophils = assay: SOCS mRNA expression by real-time PCR in BM neutrophils; assay type: cell-based; conditions: purified mouse BM neutrophils, 100 ng/ml GM-CSF, later time points
# [1] = test system: human blood neutrophils and monocytes; assay: Immunoblotting of pSTAT5 and CIS in human blood neutrophils and monocytes; assay type: cell-based; conditions: GM-CSF stimulation
# How it was run: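 Blood neutrophils and monocytes from healthy human donors were treated with GM-CSF. pSTAT5, CIS and β-actin were immunoblotted from RIPA lysates (protease and phosphatase inhibitors, BCA-normalized) run on 4–12% Bis-Tris gels and detected by chemiluminescence. One experiment representative of three.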
# CIS−/− BM neutrophils = assay: Immunoblot of JAK-STAT/MAPK/Akt phosphorylation in WT or CIS−/− BM neutrophils; assay type: cell-based, mouse
# How it was run: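 Ly6G-selected bone marrow neutrophils (≥95% pure) were primed with GM-CSF (100 ng/ml) for 3 h, washed, and held in cytokine-free medium for various times. Cells were lysed in RIPA buffer containing protease and phosphatase inhibitors, and loading was normalized by BCA assay. Lysates were separated on 4–12% Bis-Tris gels, transferred to PVDF, and detected by chemiluminescence. One of three independent experiments.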
# [2] = test system: CD131 (GM-CSFRβ) on BM neutrophils; assay: Flow-cytometric analysis of CD131; assay type: cell-based, mouse; conditions: CIS−/− compared with WT neutrophils from 50:50 chimeric mice; n = 4 mice
# How it was run: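 Surface CD131 was measured by flow cytometry on bone marrow neutrophils from WT:CIS−/− (50:50) chimeric mice. Cells were analysed naive (t0) and after stimulation with recombinant G-CSF or GM-CSF (100 ng/ml). n = 4 mice pooled from two independent experiments.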
# [3] = test system: WT or CIS−/− BM neutrophils; assay type: cell-based, mouse; conditions: for cleaved caspase-3 induction upon cytokine withdrawal: G-CSF: WT and CIS−/− neutrophils, GM-CSF: CIS−/− relative to WT; for Mcl-1 expression: WT and CIS−/− neutrophils, G-CSF or GM-CSF preconditioning
# How it was run: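 Purified bone marrow neutrophils were exposed to recombinant G-CSF or GM-CSF (100 ng/ml) for 3 h, then replenished with cytokine-free medium for the indicated times. RIPA lysates with protease and phosphatase inhibitors were BCA-normalized. They were resolved on 4–12% Bis-Tris gels, blotted to PVDF, and developed by HRP chemiluminescence.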
# [4] = test system: BM neutrophils from WT and CIS−/− mice; assay: CXCL2 and CCL3 secretion by BM neutrophils; assay type: cell-based, mouse; conditions: CIS−/− vs WT neutrophils, GM-CSF for 24 h; n = 3 mice
# CCRL2 on BM neutrophils = assay: Flow-cytometric analysis of CCRL2 surface expression on BM neutrophils; assay type: cell-based, mouse; conditions: CIS−/− vs WT neutrophils; n = 3 mice
# [5] = test system: BM monocytes from WT and CIS−/− mice; assay: Differentiation of BM monocytes into CD11c+ GM-Macs; assay type: cell-based, mouse; conditions: CIS-deficient relative to WT monocytes; n = 4 mice
# How it was run: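 Monocytes were purified from bone marrow by anti-CD115 magnetic positive selection (>95% purity). They were cultured with recombinant GM-CSF at 100 ng/ml in RPMI 1640 with antibiotics and 10% heat-inactivated FCS for the indicated times. The frequency of CD11c+ GM-Macs was determined by flow cytometry. n = 4 mice pooled from two independent experiments.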
# [6] = test system: BM monocytes from WT and CIS−/− mice; assay: Chemokine; assay type: cell-based, mouse; conditions: 8 h after GM-CSF stimulation, n = 3 mice
# How it was run: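 Bone marrow monocytes from WT and CIS−/− mice were isolated by anti-CD115-biotin/anti-biotin microbead positive selection (>95% purity). They were stimulated with recombinant GM-CSF at 100 ng/ml for 8 h in RPMI 1640 with antibiotics and 10% heat-inactivated FCS. Ccl17 and Ccl22 mRNA was measured by real-time PCR, normalized to Gapdh. n = 3 mice, one experiment.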
# [7] = test system: WT and CIS−/− BM neutrophils; assay: RNASeq of BM neutrophils after GM-CSF stimulation; assay type: cell-based, mouse; conditions: GM-CSF 100 ng/ml
# How it was run: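 Neutrophils were FACS-sorted from WT and CIS−/− bone marrow (PI– CD3– CD19– CD115– CD11b+ Ly6G+; 99–100% purity). They were left unstimulated or stimulated with recombinant GM-CSF at 100 ng/ml for 4 h and 24 h. RNA libraries underwent single-end 75 bp sequencing on a NextSeq 500 (~20 million reads per sample), and reads were quality-checked with fastqc.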
# [8] = test system: GM-CSF (Csf2fl/fl:R26CreERT2 mice); assay: EAE with tamoxifen-induced GM-CSF deletion; assay type: in vivo, mouse; conditions: tamoxifen by oral gavage after EAE onset in Csf2fl/fl:R26CreERT2 mice; n = 12 mice
# [9] = test system: WT and CIS−/− BM eosinophils; assay: Generation of eosinophils from BM cells in IL-5; assay type: cell-based, mouse; conditions: IL-5 for 3 d, n = 3 mice
# eosinophils = conditions: ref Burnham et al., 2013; Matsumoto et al., 1997; Yoshimura et al., 1995; cited from earlier work
molecule,measurement,setting,value
IL-18: IL-1 family member; exogenous IL-18,"effect on CIA, exogenous IL-18","IL-18; ref Gracie et al., 1999",prime CIA
same,"secretion of GM-CSF (along with nitric oxide, TNF, and IFN-γ)",synovial cell cultures,promote the secretion of GM-CSF
GM-CSF: recombinant GM-CSF (100 ng/ml),persistence of SOCS mRNA induction,WT mouse BM neutrophils,only Cish mRNA levels were sustained at later time points
same,CIS induction and STAT5 phosphorylation,[1],CIS induction and STAT5 phosphorylation
same,"STAT5 activation, later time points","CIS−/− BM neutrophils; CIS−/− vs WT neutrophils, 100 ng/ml GM-CSF, 2 h after stimulation",prolonged expression of STAT5 activation at later time points
same,JAK2-STAT5 activation after cytokine withdrawal,CIS−/− BM neutrophils; GM-CSF-primed (3 h) then washed CIS−/− neutrophils,Extended JAK2-STAT5 activation
same,STAT3 and Akt dephosphorylation after cytokine withdrawal,"CIS−/− BM neutrophils; GM-CSF-primed (3 h) then washed, WT vs CIS−/− neutrophils",kinetics of STAT3 and Akt dephosphorylation were similar
same,p38 MAPK and SAPK/JNK activation after cytokine withdrawal,CIS−/− BM neutrophils; GM-CSF-primed then washed CIS−/− neutrophils,prolonged activation of p38 MAPK and SAPK/JNK
same,cell surface GM-CSFRβ expression after stimulation,[2],higher cell surface GM-CSFRβ expression
same,A1/Bfl-1 induction,[3]; BM neutrophils,selectively induced the pro-survival protein A1/Bfl-1
same,A1/Bfl-1 level upon cytokine withdrawal,[3]; CIS−/− neutrophils upon GM-CSF withdrawal,sustained for a longer period
same,cleaved caspase-3 induction upon cytokine withdrawal,[3],delayed induction of cleaved caspase-3
same,Mcl-1 expression,[3],no difference in the expression of prosurvival Mcl-1 protein
same,CXCL2 and CCL3 secretion,[4],secreted higher levels of CXCL2 and CCL3 chemokines
same,cell surface CCRL2 expression,CCRL2 on BM neutrophils,enhanced cell surface CCRL2 expression
same,differentiation into GM-Macs,[5],accelerated differentiation into GM-Macs
same,chemokine production by monocytes,[6],produced higher levels of chemokines
same,"gene expression change, 24 h","[7]; CIS−/− neutrophils, 24 h",extensive transcriptional changes
same,"gene expression change, 4 h","[7]; CIS−/− vs WT neutrophils, 4 h",little difference in gene expression
CC/C(=C(\c1ccccc1)c1ccc(OCCN(C)C)cc1)c1ccccc1 [tamoxifen],progression of EAE,[8],inhibited the progression of EAE
IL-5: cytokine signaling through the common β chain,eosinophil numbers,[9],greater numbers
same,Cish expression in eosinophils,eosinophils,can induce Cish expression
B1,"effect on CIA, IL-18 inhibition","IL-18; ref Plater-Zyberk et al., 2001",alleviation of CIA
B2,cell surface GM-CSFRβ expression after stimulation,[2],no such difference
same,cleaved caspase-3 induction upon cytokine withdrawal,[3],rapid induction of cleaved caspase-3
same,Mcl-1 expression,[3],no difference in the expression of prosurvival Mcl-1 protein
